A short description of series [1]: Solubility of the compound at pH 7.4 after 18 hrs by UV spectrometry. It counts as physicochemical. As to conditions: buffer, pH 7.4. The procedure, abridged:
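10 mM DMSO stocks diluted 100-fold in system solution buffer pH 7.4 and held 18 h at room temperature. Filtered, diluted 1:1 with isopropanol and measured by UV (230–500 nm). Compared against a 600-fold diluted reference in buffer/isopropanol. Triplicates.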

A further series deals with Streptococcus pneumoniae. In words: Antibacterial activity against Streptococcus pneumoniae DAW27 after overnight incubation by microbroth dilution technique. It counts as functional. The method in brief:
(§1)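 Two-fold serial broth dilutions per CLSI; inoculum about 10^5 CFU/mL; top final drug concentration 200 µg/mL; incubated aerobically overnight at 37°C. MIC read visually as the lowest concentration with no visible growth.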
(Broth dilution looks for growth in wells or tubes with falling amounts of substance.)

In a further series the test system is Enterococcus faecalis. In words: Antibacterial activity against Enterococcus faecalis ATCC 3186 after overnight incubation by microbroth dilution technique. The series is classed as functional. The method in brief: as §1
For the next series, the system named is Staphylococcus aureus. The experiment in a line: Antibacterial activity against Staphylococcus aureus ATCC 29213 after overnight incubation by microbroth dilution technique. It counts as functional. The method in brief:
as §1

A further series has as its system Streptococcus pyogenes. The experiment in a line: Antibacterial activity against Streptococcus pyogenes ATCC 700294 after overnight incubation by microbroth dilution technique. The series is classed as functional. The method in brief:
as §1

A further series deals with Escherichia coli. In words: Antibacterial activity against Escherichia coli K12 after overnight incubation by microbroth dilution technique. It counts as functional. The conditions noted are these: K-12. The method in brief:
(§2)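 Non-mycobacterial strains: two-fold serial dilutions in broth by CLSI microbroth dilution. Inoculum about 10^5 cfu/mL; top final drug concentration 200 µg/mL. Aerobic incubation at 37°C overnight. MIC read visually as the lowest concentration with no visible growth.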

A short description of series [2]: Apparent permeability of the compound from basal to apical side of human Caco2 cells at 50 umol/L after 2 hrs by UPLC/MS analysis. It counts as ADME, cell-based. The conditions noted are these: Caco-2. The method in brief: (§3)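 Caco-2 monolayers grown 7 days on Transwell inserts, washed with HBSS/HEPES pH 7.4. Compound at 50 µmol/L added apically or basolaterally, then 2 h at 37°C. Receiver side sampled and quantified by UPLC/MS. Papp = (dQ/dt)/(A×C0), triplicates.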

A further series has as its system Bacillus anthracis. In words: Antibacterial activity against Bacillus anthracis Sterne 34F2 after overnight incubation by microbroth dilution technique. It counts as functional. The method in brief: as §2
The nature of series [3]: Half life in mouse liver microsomes. It counts as ADME, Microsome. The method in brief:
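Mouse liver microsomes at 0.6381 mg/mL protein in 0.1 M potassium phosphate pH 7.4 with EDTA. Reaction started with NADPH regenerating system at 37°C; six time points including 0, triplicate wells. Quenched in cold acetonitrile with warfarin internal standard, analysed by LC–MS. Half-life from a first-order least-squares fit.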

A short description of series [4]: Apparent permeability of the compound from apical to basal side of human Caco2 cells at 50 umol/L after 2 hrs by UPLC/MS analysis. It counts as ADME, cell-based. As to conditions: Caco-2. The method in brief:
as §3

The nature of series [5]: Plasma protein binding in human at 10 uM after 4 hrs by LC/MS analysis. The conditions noted are these: read-out: PPB (converted). The series is classed as ADME, cell-free. The method in brief: (§4)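 Compound at 10 µM (0.1% DMSO) in mouse or human plasma. Rapid equilibrium dialysis (MWCO 8K) against DPBS pH 7.4, 4 h at 37°C with orbital shaking. Both chambers matrix-matched, precipitated with acetonitrile containing warfarin internal standard, quantified by LC–MS. %Free = buffer/plasma × 100; %Bound = 100 − %Free.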

The test system of another series is Bacillus subtilis. In words: Antibacterial activity against Bacillus subtilis ATCC 23857 after overnight incubation by microbroth dilution technique. The series is classed as functional. The method in brief:
as §2

Series [6] in a line: Half life in human liver microsomes. The series is classed as ADME, Microsome. (In general: Liver microsomes are a subcellular fraction often used to study metabolism.)
Series [7] in a line: Plasma protein binding in mouse at 10 uM after 4 hrs by LC/MS analysis. The series is classed as ADME, cell-free. As to conditions: read-out: PPB (converted). The procedure, abridged: as §4

Values after ≈ are worked out from the molar mass of the structure shown.

As a reminder, the solubility is the dissolved amount per volume that the medium holds. The term MIC denotes the smallest concentration in the dilution series that meets the test's criterion for growth inhibition. The term Papp B→A denotes how fast a substance crosses the layer from the basolateral side. In general, half-life refers to the time in which the quantity being followed falls by half. In general, Papp A→B refers to how fast a substance crosses the layer from the apical side. Turning to `CN1CCN(c2ccc(C3CC(c4ccc([N+](=O)[O-])o4)=NO3)cn2)C(=O)C1` (configuration not stated), the solubility at 18 h in series [1] worked out at 28.9 µg/mL (≈ 77.8 µM). Further, the MIC against Streptococcus pneumoniae stood at 50 µg/mL (≈ 135 µM); against Enterococcus faecalis, 100 µg/mL (≈ 269 µM); in the series on Staphylococcus aureus, 12.5 µg/mL (≈ 33.7 µM); with Streptococcus pyogenes, 50 µg/mL (≈ 135 µM); with Escherichia coli, 50 µg/mL (≈ 135 µM); in the series with Bacillus anthracis, 25 µg/mL (≈ 67.3 µM). In the series with Bacillus subtilis, this compound had an MIC of 25 µg/mL (≈ 67.3 µM). Besides, in series [2], the Papp B→A at 2 h, 50 µM was determined as 33.3 ×10⁻⁶ cm/s. Besides, the half-life in series [3] was 0.35 h; in series [6], 4.24 h. Further, in series [4], the Papp A→B at 2 h, 50 µM was determined as 36.6 ×10⁻⁶ cm/s. Moreover, the fraction unbound at 4 h, 10 µM in [5] was 0.511; in series [7] it was 0.402.

As to `CN1CCN(c2ccc(C3CC(c4ccc([N+](=O)[O-])o4)=NO3)cc2F)C(=O)C1` (configuration not stated), the concentration in solution in [1] (solubility at 18 h) was 29.2 µg/mL (≈ 75.2 µM). For the same compound, the MIC with Streptococcus pneumoniae was 50 µg/mL (≈ 129 µM); in the series with Enterococcus faecalis, 100 µg/mL (≈ 257 µM); against Staphylococcus aureus, 6.25 µg/mL (≈ 16.1 µM); against Streptococcus pyogenes it was 50 µg/mL (≈ 129 µM); with Escherichia coli, 200 µg/mL (≈ 515 µM); in the series on Bacillus anthracis, 25 µg/mL (≈ 64.4 µM). Further, the Papp B→A at 2 h, 50 µM in series [2] turned out to be 38.6 ×10⁻⁶ cm/s. Also, the half-life in [3] is 0.62 h; in [6], 4.81 h. Also, in series [4], the Papp A→B at 2 h, 50 µM amounted to 27 ×10⁻⁶ cm/s. The values for the fraction unbound at 4 h, 10 µM in [5] and in series [7] were 0.391 and 0.172, respectively.

Compound `O=C1COCCN1c1ccc(C2CC(c3ccc([N+](=O)[O-])o3)=NO2)cc1` (configuration not stated) gave a solubility at 18 h in series [1] of 25.9 µg/mL (≈ 72.4 µM). Further, the minimum inhibitory concentration (MIC) with Streptococcus pneumoniae was 200 µg/mL (≈ 560 µM); in the series with Enterococcus faecalis it was above 200 µg/mL; in the series on Staphylococcus aureus it was 6.25 µg/mL (≈ 17.5 µM); in the series with Streptococcus pyogenes, 100 µg/mL (≈ 280 µM); against Escherichia coli, 25 µg/mL (≈ 70 µM); in the series on Bacillus anthracis, 25 µg/mL (≈ 70 µM). The compound also registered an MIC in the series on Bacillus subtilis of 6.25 µg/mL (≈ 17.5 µM). Also, in series [2], the Papp B→A at 2 h, 50 µM turned out to be 56.5 ×10⁻⁶ cm/s. The half-life in [3] is 1.4 h; in series [6], 10 h. For the same compound, the Papp A→B at 2 h, 50 µM in series [4] came to 12.6 ×10⁻⁶ cm/s. In addition, the fraction unbound at 4 h, 10 µM is 0.357 in [5] and 0.34 in series [7].

On to `O=C1COCCN1c1ccc(C2CC(c3ccc([N+](=O)[O-])o3)=NO2)cn1` (configuration not stated), for which, in [1], the solubility at 18 h was 21.9 µg/mL (≈ 61.2 µM). For the same compound, the MIC against Streptococcus pneumoniae is 50 µg/mL (≈ 140 µM); against Enterococcus faecalis, above 200 µg/mL; against Staphylococcus aureus it was 12.5 µg/mL (≈ 34.9 µM); in the series with Escherichia coli, 25 µg/mL (≈ 69.8 µM); against Bacillus anthracis, 25 µg/mL (≈ 69.8 µM); against Bacillus subtilis, 12.5 µg/mL (≈ 34.9 µM). Moreover, in series [2], the Papp B→A at 2 h, 50 µM amounted to 45.7 ×10⁻⁶ cm/s. Besides, the half-life in series [3] is 1.01 h; in series [6], 1.52 h. For the same compound, in series [4], the Papp A→B at 2 h, 50 µM came to 8.61 ×10⁻⁶ cm/s. The fraction unbound at 4 h, 10 µM was 0.398 in series [5] and 0.411 in series [7].

On to `O=C1COCCN1c1ccc(C2CC(c3ccc([N+](=O)[O-])o3)=NO2)cc1F` (configuration not stated), for which, in series [1], the concentration in solution (solubility at 18 h) was 12.6 µg/mL (≈ 33.5 µM). In addition, the MIC against Streptococcus pneumoniae was 200 µg/mL (≈ 533 µM); with Enterococcus faecalis, 200 µg/mL (≈ 533 µM); against Staphylococcus aureus, 6.25 µg/mL (≈ 16.7 µM); in the series with Streptococcus pyogenes, 100 µg/mL (≈ 266 µM); against Escherichia coli, above 200 µg/mL; in the series with Bacillus anthracis it was 25 µg/mL (≈ 66.6 µM). Also, the Papp B→A at 2 h, 50 µM in series [2] was 42.4 ×10⁻⁶ cm/s. Further, the half-life was 1.38 h in series [3] and 8.31 h in series [6]. In addition, in [4], the Papp A→B at 2 h, 50 µM was 15.4 ×10⁻⁶ cm/s. The fraction unbound at 4 h, 10 µM in series [5] is 0.292; in series [7] it was 0.203.

Values taken from ChEMBL document CHEMBL2146426, “Antitubercular nitrofuran isoxazolines with improved pharmacokinetic properties” (Bioorg Med Chem, 2012).
